Experimental data published in ChEMBL document CHEMBL3232922, “Discovery and SAR of 6-alkyl-2,4-diaminopyrimidines as histamine H₄ receptor antagonists” (J Med Chem, 2014).
Values belong to the compound of their own block, whether it stands above or below them. Activity calls are given as the source filed them. The calls are words filed in the database; no cut-off is given here.

Columns and labels:
[1] = biological target: T1, Histamine H4 receptor (Homo sapiens, UniProt Q9H3N8); assay: Agonist activity at human H4 receptor; conditions: read-out: EC50
[2] = biological target: T1, Histamine H4 receptor; assay: Antagonist activity at human histamine H4 receptor expressed in SK-N-MC cells assessed as reduction of histamine-induced inhibition of cAMP-mediated beta-galactosidase reporter gene activity treated 10 mins prior to histamine challenge by microplate reader analysis; format: functional, cell-based; conditions: read-out: pA2 (converted)
[3] = biological target: T1, Histamine H4 receptor; assay: Displacement of [3H]histamine from human recombinant histamine H4 receptor expressed in SK-N-MC cells after 45 mins by competition binding analysis; format: cell-based
[4] = system: Rattus norvegicus; assay: Clearance in Sprague-Dawley rat at 2 mg/kg, iv; format: ADME, organism-based; parameters: dose 2 mg/kg, route intravenous; conditions: in vivo
[5] = biological target: Histamine H3 receptor (Homo sapiens, UniProt Q9Y5N1); assay: Displacement of [3H]N-alpha-methylhistamine from human recombinant histamine H3 receptor expressed in SK-N-MC cells after 45 mins by competition binding analysis; format: cell-based
Chain of Histamine H3 receptor (Q9Y5N1 whole entry): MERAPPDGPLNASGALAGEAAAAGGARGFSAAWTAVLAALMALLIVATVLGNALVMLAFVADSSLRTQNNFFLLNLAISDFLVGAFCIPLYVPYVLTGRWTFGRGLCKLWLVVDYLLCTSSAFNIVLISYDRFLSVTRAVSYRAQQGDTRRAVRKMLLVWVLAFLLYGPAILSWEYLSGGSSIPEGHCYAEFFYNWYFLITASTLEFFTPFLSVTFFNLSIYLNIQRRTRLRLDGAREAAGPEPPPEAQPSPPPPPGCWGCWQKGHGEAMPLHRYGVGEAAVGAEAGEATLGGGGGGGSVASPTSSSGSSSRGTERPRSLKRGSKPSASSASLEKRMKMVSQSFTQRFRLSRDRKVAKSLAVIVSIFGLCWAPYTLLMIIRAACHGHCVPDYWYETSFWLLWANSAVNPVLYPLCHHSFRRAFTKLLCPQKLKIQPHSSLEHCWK

[6] = biological target: Voltage-gated inwardly rectifying potassium channel KCNH2 (Homo sapiens, UniProt Q12809); assay: Inhibition of human ERG channel transfected in HEK293 cells assessed as reduction in delayed rectifier current by patch clamp assay; format: cell-based
Chain of Voltage-gated inwardly rectifying potassium channel KCNH2 (Q12809 whole entry): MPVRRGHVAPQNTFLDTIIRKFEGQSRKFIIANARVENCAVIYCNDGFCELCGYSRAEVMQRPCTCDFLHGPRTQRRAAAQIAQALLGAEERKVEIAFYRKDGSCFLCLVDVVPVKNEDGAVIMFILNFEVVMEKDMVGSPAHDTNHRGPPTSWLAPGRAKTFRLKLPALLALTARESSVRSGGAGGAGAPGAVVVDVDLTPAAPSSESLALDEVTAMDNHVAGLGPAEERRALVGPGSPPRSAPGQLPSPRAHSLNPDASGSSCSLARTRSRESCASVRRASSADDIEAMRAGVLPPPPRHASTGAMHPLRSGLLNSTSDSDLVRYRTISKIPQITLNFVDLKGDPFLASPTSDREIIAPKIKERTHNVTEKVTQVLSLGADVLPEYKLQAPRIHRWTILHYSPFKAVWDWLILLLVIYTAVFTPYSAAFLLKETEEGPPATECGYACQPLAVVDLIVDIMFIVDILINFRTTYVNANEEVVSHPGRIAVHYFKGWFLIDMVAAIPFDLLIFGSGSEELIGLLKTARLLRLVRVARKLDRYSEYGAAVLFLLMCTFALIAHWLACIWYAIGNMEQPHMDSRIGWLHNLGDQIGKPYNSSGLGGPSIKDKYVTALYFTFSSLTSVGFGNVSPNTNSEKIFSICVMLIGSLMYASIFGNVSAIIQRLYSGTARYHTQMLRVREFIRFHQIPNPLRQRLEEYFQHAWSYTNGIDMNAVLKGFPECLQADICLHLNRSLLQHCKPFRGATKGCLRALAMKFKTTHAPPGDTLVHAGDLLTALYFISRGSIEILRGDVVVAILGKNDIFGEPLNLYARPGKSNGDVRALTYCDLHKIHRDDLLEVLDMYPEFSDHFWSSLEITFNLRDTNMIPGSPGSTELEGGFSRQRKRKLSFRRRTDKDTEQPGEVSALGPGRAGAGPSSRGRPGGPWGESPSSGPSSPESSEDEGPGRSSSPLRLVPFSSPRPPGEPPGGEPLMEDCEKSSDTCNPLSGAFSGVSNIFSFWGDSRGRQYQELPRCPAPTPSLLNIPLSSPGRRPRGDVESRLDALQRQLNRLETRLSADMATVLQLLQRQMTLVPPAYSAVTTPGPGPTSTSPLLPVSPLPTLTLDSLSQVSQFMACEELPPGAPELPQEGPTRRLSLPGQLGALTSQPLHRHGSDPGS
Outline: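 The delayed rectifier current (IKr) was recorded in hERG-transfected HEK293 cells with the compound at 3 μM.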

[7] = Oral bioavailability in beagle dog at 10 mg/kg; format: ADME, organism-based, Canis lupus familiaris; conditions: in vivo
[8] = Oral bioavailability in Sprague-Dawley rat at 10 mg/kg; format: ADME, organism-based; conditions: in vivo
[9] = AUC in Sprague-Dawley rat at 10 mg/kg, po; format: ADME, organism-based; parameters: dose 10 mg/kg, route oral; conditions: plasma
[10] = Permeability from basolateral to apical side in human Caco cells; format: ADME, cell-based; conditions: Caco-2, read-out: permeability
[11] = Half life in rat at 10 mg/kg, po; format: ADME, organism-based; parameters: dose 10 mg/kg, route oral; conditions: in vivo
[12] = biological target: T2, Histamine H4 receptor (Mus musculus, UniProt Q91ZY2); assay: Antagonist activity at mouse histamine H4 receptor expressed in SK-N-MC cells assessed as reduction of histamine-induced inhibition of cAMP-mediated beta-galactosidase reporter gene activity treated 10 mins prior to histamine challenge by microplate reader analysis; format: functional, cell-based; conditions: read-out: pA2 (converted)
T2 sequence (Q91ZY2 whole entry): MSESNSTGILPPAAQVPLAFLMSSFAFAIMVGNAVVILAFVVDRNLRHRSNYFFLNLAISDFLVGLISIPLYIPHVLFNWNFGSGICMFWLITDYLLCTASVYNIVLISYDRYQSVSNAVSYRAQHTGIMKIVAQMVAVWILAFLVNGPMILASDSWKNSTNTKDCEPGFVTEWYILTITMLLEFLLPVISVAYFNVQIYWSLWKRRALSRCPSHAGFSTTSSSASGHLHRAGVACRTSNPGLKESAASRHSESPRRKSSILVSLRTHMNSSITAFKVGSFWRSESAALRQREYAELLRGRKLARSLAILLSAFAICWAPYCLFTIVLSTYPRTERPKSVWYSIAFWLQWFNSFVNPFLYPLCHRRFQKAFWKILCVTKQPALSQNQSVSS

[13] = AUC in Sprague-Dawley rat at 2 mg/kg, iv; format: ADME, organism-based; parameters: dose 2 mg/kg, route intravenous; conditions: plasma
[14] = Oral bioavailability in rat at 10 mg/kg; format: ADME, organism-based; conditions: in vivo
[15] = Half life in human microsomes; format: ADME, Microsome
[16] = system: Rattus norvegicus; assay: Volume of distribution at steady state in Sprague-Dawley rat at 2 mg/kg, iv; format: ADME, organism-based; parameters: dose 2 mg/kg, route intravenous; conditions: in vivo
[17] = Volume of distribution at steady state in beagle dog at 2 mg/kg, iv; format: ADME, organism-based, Canis lupus familiaris; parameters: dose 2 mg/kg, route intravenous; conditions: in vivo, read-out: Vdss
[18] = Initial plasma concentration in beagle dog at 2 mg/kg, iv; format: ADME, organism-based, Canis lupus familiaris; parameters: dose 2 mg/kg, route intravenous
[19] = biological target: T2, Histamine H4 receptor; assay: Partial agonist activity at mouse histamine H4 receptor
[20] = Initial plasma concentration in Sprague-Dawley rat at 2 mg/kg, iv; format: ADME, organism-based; parameters: dose 2 mg/kg, route intravenous
[21] = Volume of distribution at steady state in rat at 2 mg/kg, iv; format: ADME, organism-based; parameters: dose 2 mg/kg, route intravenous; conditions: in vivo, read-out: Vdss
[22] = biological target: T2, Histamine H4 receptor; assay: Displacement of [3H]histamine from mouse histamine H4 receptor expressed in SK-N-MC cells after 45 mins by competition binding analysis; format: cell-based
Outline: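 Transfected cells expressing the H4 receptor, competition against [3H]histamine. Ki is the geometric mean of at least three independent determinations (each in triplicate), calculated by the Cheng–Prusoff equation.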

[23] = Cmax in Sprague-Dawley rat at 10 mg/kg, po; format: ADME, organism-based; parameters: dose 10 mg/kg, route oral; conditions: in vivo
[24] = Cmax in rat at 10 mg/kg, po; format: ADME, organism-based; parameters: dose 10 mg/kg, route oral; conditions: in vivo
[25] = Half life in rat microsomes; format: ADME, Microsome
[26] = system: Canis familiaris; assay: Clearance in beagle dog at 2 mg/kg, iv; format: ADME, organism-based, Canis lupus familiaris; parameters: dose 2 mg/kg, route intravenous; conditions: in vivo
[27] = system: Rattus norvegicus; assay: Half life in Sprague-Dawley rat at 2 mg/kg, iv; format: ADME, organism-based; parameters: dose 2 mg/kg, route intravenous; conditions: in vivo
[28] = system: Canis familiaris; assay: AUC in beagle dog at 2 mg/kg, iv; format: ADME, organism-based, Canis lupus familiaris, Plasma; parameters: dose 2 mg/kg, route intravenous; conditions: in vivo
[29] = Half life in rat at 2 mg/kg, iv; format: ADME, organism-based; parameters: dose 2 mg/kg, route intravenous; conditions: in vivo
[30] = Tmax in Sprague-Dawley rat at 10 mg/kg, po; format: ADME, organism-based; parameters: dose 10 mg/kg, route oral; conditions: in vivo
[31] = Half life in beagle dog at 2 mg/kg, iv; format: ADME, organism-based, Canis lupus familiaris; parameters: dose 2 mg/kg, route intravenous; conditions: in vivo
[32] = Half life in Sprague-Dawley rat at 10 mg/kg, po; format: ADME, organism-based; parameters: dose 10 mg/kg, route oral; conditions: in vivo
[33] = Cmax in beagle dog at 10 mg/kg, po; format: ADME, organism-based, Canis lupus familiaris; parameters: dose 10 mg/kg, route oral; conditions: in vivo
[34] = Permeability from apical to basolateral side in human Caco cells; format: ADME, cell-based; conditions: Caco-2, read-out: permeability
[35] = AUC in beagle dog at 10 mg/kg, po; format: ADME, organism-based, Canis lupus familiaris; parameters: dose 10 mg/kg, route oral; conditions: plasma
[36] = Half life in beagle dog at 10 mg/kg, po; format: ADME, organism-based, Canis lupus familiaris; parameters: dose 10 mg/kg, route oral; conditions: in vivo
[37] = Tmax in beagle dog at 10 mg/kg, po; format: ADME, organism-based, Canis lupus familiaris; parameters: dose 10 mg/kg, route oral; conditions: in vivo
[38] = AUC in rat at 2 mg/kg, iv; format: ADME, organism-based; parameters: dose 2 mg/kg, route intravenous; conditions: plasma
[39] = Clearance in rat at 2 mg/kg, iv; format: ADME, organism-based; parameters: dose 2 mg/kg, route intravenous; conditions: in vivo
[40] = biological target: hERG (KCNH2) (Homo sapiens, UniProt Q12809); assay: Inhibition of human ERG channel transfected in HEK293 cells assessed as reduction in delayed rectifier current at 3 uM by patch clamp assay; format: cell-based; conditions: HEK293 cells transfected with human ERG channel
Chain of hERG (KCNH2) (Q12809 whole entry): as the sequence (Q12809 whole entry) above

[41] = Fraction unbound in human plasma; format: ADME, cell-free
[42] = system: Mus musculus; assay: Antiinflammatory activity in po dosed Balb/c mouse assessed as inhibition of LPS-induced TNF-alpha release at plasma concentration of 62.5 nM administered 30 mins prior to LPS challenge measured after 2 hrs by ELISA; format: functional, organism-based

EC50 [1]: > 10000 nM
Kb [2]: 0.251 nM
Ki [3]: 1.1 nM
SMILES: CN[C@@H]1CCN(c2cc(C3CCCC3)nc(N)n2)C1

EC50 [1]: > 10000 nM
Kb [2]: 12.6 nM
SMILES: CCc1cc(N2CC[C@@H](N)C2)nc(N)n1

EC50 [1]: > 10000 nM
Kb [2]: < 0.1 nM
Ki [3]: 2.3 nM
SMILES: CN[C@@H]1CCN(c2cc(C3CCCCC3)nc(N)n2)C1

EC50 [1]: > 10000 nM
Kb [2]: 5.01 nM
Ki [3]: 9.4 nM
SMILES: CC(C)(C)c1cc(N2CC[C@@H](N)C2)nc(N)n1

EC50 [1]: > 10000 nM
Kb [2]: 7.94 nM
SMILES: CN[C@@H]1CCN(c2cc(C3CC3)nc(N)n2)C1

EC50 [1]: > 10000 nM
Kb [2]: 12.6 nM
SMILES: CN[C@@H]1CCN(c2cc(C(C)C)nc(N)n2)C1

SMILES: Nc1nc(C2CCCC2)cc(N2C[C@H]3NCCO[C@@H]3C2)n1 (racemic)
EC50 [1]: > 10000 nM
Kb [2]: 126 nM
Ki [3]: 56 nM

Ki [3]: 9 nM
SMILES: CN[C@@H]1CCN(c2nc(N)nc3c2oc2ncc(Cl)cc23)C1

SMILES: Nc1nc(C2CCCC2)cc(N2CCNCC2)n1
CL [4]: 7.03 mL/min/kg
Ki [5]: 24 nM
EC50 [1]: > 10000 nM
INH [6]: > 10 µM
bioavailability [7]: 114%
bioavailability [8]: 20.7%
AUC [9]: 8.2 µM·h
Papp B→A [10]: 16 ×10⁻⁶ cm/s
Kb [2]: 0.316 nM
half-life [11]: 9 h
Kb [12]: 10 nM
AUC [13]: 20.6 µM·h
bioavailability [14]: 20%
half-life [15]: > 1.67 h
Vdss [16]: 3.1 L/kg
Vd [17]: 24.4 L/kg
C0 [18]: 1760 nM
EC50 [19]: 7.3 nM
C0 [20]: 25000 nM
Vd [21]: 2.7 L/kg
Ki [22]: 20 nM
Cmax [23]: 600 nM
Cmax [24]: 310 nM
half-life [25]: 1.43 h
CL [26]: 353.2 mL/min/kg
t1/2 [27]: 2.2 h
AUC [28]: 5.38 µM·h
half-life [29]: 1.1 h
Tmax [30]: 2 h
half-life [31]: 10.8 h
half-life [32]: 8.7 h
Cmax [33]: 1490 nM
Papp A→B [34]: 32 ×10⁻⁶ cm/s
AUC [35]: 30.8 µM·h
half-life [36]: 9.01 h
Tmax [37]: 4 h
AUC [38]: 5 µM·h
clearance [39]: 10.5 mL/min/kg
Ki [3]: 1.2 nM
inhibition at 3 µM [40]: 21%

EC50 [1]: > 10000 nM
Kb [2]: 0.398 nM
Ki [3]: 2.4 nM
SMILES: CN[C@@H]1CCN(c2cc(C3CCC3)nc(N)n2)C1

EC50 [1]: > 10000 nM
Ki [3]: 25 nM
SMILES: CN[C@H]1CCN(c2cc(C3CCCC3)nc(N)n2)C1

fraction unbound [41]: 0.26
Ki [5]: 670 nM
EC50 [1]: > 10000 nM
Papp B→A [10]: 14 ×10⁻⁶ cm/s
Kb [2]: 10 nM
half-life [11]: 9.7 h
Kb [12]: 50.1 nM
bioavailability [14]: 50%
half-life [15]: > 2 h
Vd [21]: 6.3 L/kg
Ki [22]: 62 nM
Cmax [24]: 1500 nM
half-life [25]: 1.05 h
half-life [29]: 5.3 h
Papp A→B [34]: 54 ×10⁻⁶ cm/s
AUC [38]: 11 µM·h
clearance [39]: 5 mL/min/kg
SMILES: CCc1cc(N2CC[C@@H](NC)C2)nc(N)n1
INH [6]: > 10 µM
inhibition [42]: Active

Ki [3]: 39 nM
SMILES: CN1CCN(C(=O)c2nc3c([nH]2)CCCC3)CC1

SMILES: Nc1nc(C2CCCC2)cc(N2C[C@H]3CNC[C@H]3C2)n1
Ki [3]: 328 nM

SMILES: Nc1nc(C2CCCC2)cc(N2C[C@@H]3NCCO[C@@H]3C2)n1 (relative stereo)
Ki [3]: 520 nM

SMILES: Nc1nc(C2CCCC2)cc(N2CCC3(CCCN3)C2)n1 (stereo not given)
EC50 [1]: > 10000 nM
Kb [2]: 2.51 nM
Ki [3]: 11.2 nM

Ki [3]: 5 nM
SMILES: Cc1cnc(OCCCCC2CCN(C)CC2)cc1-c1nc2c(C)c(F)ccc2[nH]1
